Experimental data published in ChEMBL document CHEMBL1152757, “Stereoselective synthesis and biological evaluation of syn-1-amino-3-[18F]fluorocyclobutyl-1-carboxylic acid as a potential positron emission tomography brain tumor imaging agent” (Bioorg Med Chem, 2009).

Tests used:
Liver [1] = assay: Biodistribution in liver of rat 9L cells implanted Fischer rat at 15 to 30 uCi, iv after 30 mins by gamma-counter; assay type: ADME, organism-based; details: in vivo, 0.5 h
In short: (§1)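 Male Fischer 344 rats (125-175 g) implanted intracranially by stereotactic injection of 5 × 10^4 9L gliosarcoma cells. Used 10-12 days after implantation. Tracer given into the tail vein at 15-30 µCi in 0.1-0.3 mL sterile saline. Groups of 4 were sacrificed at 15, 30, 60 and 120 min. Tissues were weighed and gamma-counted against dose standards, and counts decay-corrected to %ID/g (mean ± SD). One-way ANOVA.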

Liver [2] = assay: Biodistribution in liver of rat 9L cells implanted Fischer rat at 15 to 30 uCi, iv after 120 mins by gamma-counter; assay type: ADME, organism-based; details: in vivo, 2 h; in short: as §1
[3] = Ratio of drug level from tumor to brain of rat 9L cells implanted Fischer rat at 15 to 30 uCi, iv after 30 mins by gamma-counter; assay type: ADME, organism-based; details: in vivo, 0.5 h
In short: (§2)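 Male Fischer 344 rats (125-175 g) received intracranial implants of 9L cells (5 × 10^4 cells) and were used 10-12 days later. Tracer was given by tail vein at 15-30 µCi in 0.1-0.3 mL sterile saline. Groups of 4 were killed at each time point. Tissues were weighed and gamma counted against dose standards with decay correction, giving %ID/g (mean). The ratio is tumor %ID/g over normal brain %ID/g.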

Brain [4] = assay: Biodistribution in brain of rat 9L cells implanted Fischer rat at 15 to 30 uCi, iv after 30 mins by gamma-counter; assay type: ADME, organism-based; details: in vivo, 0.5 h; in short: as §1
Bone [5] = assay: Biodistribution in bone of rat 9L cells implanted Fischer rat at 15 to 30 uCi, iv after 120 mins by gamma-counter; assay type: ADME, organism-based, Bone element; details: in vivo, 2 h; in short: as §1
Lung [6] = assay: Biodistribution in lung of rat 9L cells implanted Fischer rat at 15 to 30 uCi, iv after 120 mins by gamma-counter; assay type: ADME, organism-based; details: in vivo, 2 h; in short: as §1
[7] = Biodistribution in testis of rat 9L cells implanted Fischer rat at 15 to 30 uCi, iv after 30 mins by gamma-counter; assay type: ADME, organism-based; details: in vivo, 0.5 h; in short: as §1
Heart [8] = assay: Biodistribution in heart of rat 9L cells implanted Fischer rat at 15 to 30 uCi, iv after 30 mins by gamma-counter; assay type: ADME, organism-based; details: in vivo, 0.5 h; in short: as §1
Blood = assay: Biodistribution in blood of rat 9L cells implanted Fischer rat at 15 to 30 uCi, iv after 30 mins by gamma-counter; assay type: ADME, organism-based; details: in vivo, 0.5 h; in short: as §1
Lung [9] = assay: Biodistribution in lung of rat 9L cells implanted Fischer rat at 15 to 30 uCi, iv after 15 mins by gamma-counter; assay type: ADME, organism-based; details: in vivo, 0.25 h; in short: as §1
Spleen [10] = assay: Biodistribution in spleen of rat 9L cells implanted Fischer rat at 15 to 30 uCi, iv after 120 mins by gamma-counter; assay type: ADME, organism-based; details: in vivo, 2 h; in short: as §1
Heart [11] = assay: Biodistribution in heart of rat 9L cells implanted Fischer rat at 15 to 30 uCi, iv after 120 mins by gamma-counter; assay type: ADME, organism-based; details: in vivo, 2 h; in short: as §1
Bone [12] = assay: Biodistribution in bone of rat 9L cells implanted Fischer rat at 15 to 30 uCi, iv after 30 mins by gamma-counter; assay type: ADME, organism-based, Bone element; details: in vivo, 0.5 h; in short: as §1
Kidney [13] = assay: Biodistribution in kidney of rat 9L cells implanted Fischer rat at 15 to 30 uCi, iv after 15 mins by gamma-counter; assay type: ADME, organism-based; details: in vivo, 0.25 h; in short: as §1
Lung [14] = assay: Biodistribution in lung of rat 9L cells implanted Fischer rat at 15 to 30 uCi, iv after 60 mins by gamma-counter; assay type: ADME, organism-based; details: in vivo, 1 h; in short: as §1
Spleen [15] = assay: Biodistribution in spleen of rat 9L cells implanted Fischer rat at 15 to 30 uCi, iv after 60 mins by gamma-counter; assay type: ADME, organism-based; details: in vivo, 1 h; in short: as §1
[16] = Ratio of drug level from tumor to brain of rat 9L cells implanted Fischer rat at 15 to 30 uCi, iv after 60 mins by gamma-counter; assay type: ADME, organism-based; details: in vivo, 1 h; in short: as §2
Muscle tissue = assay: Biodistribution in muscle of rat 9L cells implanted Fischer rat at 15 to 30 uCi, iv after 60 mins by gamma-counter; assay type: ADME, organism-based; details: in vivo, 1 h; in short: as §1
Brain [17] = assay: Biodistribution in brain of rat 9L cells implanted Fischer rat at 15 to 30 uCi, iv after 15 mins by gamma-counter; assay type: ADME, organism-based; details: in vivo, 0.25 h; in short: as §1
[18] = Biodistribution in tumor of rat 9L cells implanted Fischer rat at 15 to 30 uCi, iv after 30 mins by gamma-counter; assay type: ADME, organism-based, Neoplasm; details: in vivo, 0.5 h; in short: as §1
Kidney [19] = assay: Biodistribution in kidney of rat 9L cells implanted Fischer rat at 15 to 30 uCi, iv after 60 mins by gamma-counter; assay type: ADME, organism-based; details: in vivo, 1 h; in short: as §1
Pancreas [20] = assay: Biodistribution in pancreas of rat 9L cells implanted Fischer rat at 15 to 30 uCi, iv after 60 mins by gamma-counter; assay type: ADME, organism-based; details: in vivo, 1 h; in short: as §1
Pancreas [21] = assay: Biodistribution in pancreas of rat 9L cells implanted Fischer rat at 15 to 30 uCi, iv after 30 mins by gamma-counter; assay type: ADME, organism-based; details: in vivo, 0.5 h; in short: as §1
[22] = Biodistribution in testis of rat 9L cells implanted Fischer rat at 15 to 30 uCi, iv after 120 mins by gamma-counter; assay type: ADME, organism-based; details: in vivo, 2 h; in short: as §1
Brain [23] = assay: Biodistribution in brain of rat 9L cells implanted Fischer rat at 15 to 30 uCi, iv after 60 mins by gamma-counter; assay type: ADME, organism-based; details: in vivo, 1 h; in short: as §1
[24] = Biodistribution in tumor of rat 9L cells implanted Fischer rat at 15 to 30 uCi, iv after 60 mins by gamma-counter; assay type: ADME, organism-based, Neoplasm; details: in vivo, 1 h; in short: as §1
[25] = Ratio of drug level from tumor to brain of rat 9L cells implanted Fischer rat at 15 to 30 uCi, iv after 15 mins by gamma-counter; assay type: ADME, organism-based; details: in vivo, 0.25 h; in short: as §2

**Q.** Which results are given for N[C@]1(C(=O)O)C[C@H]([18F])C1?
**A.** Drug uptake (Liver [1]): 0.6 % ID/g; Drug uptake (Liver [2]): 0.4 % ID/g; Ratio [3]: 11.5; Drug uptake (Brain [4]): 0.18 % ID/g; Drug uptake (Bone [5]): 0.2 % ID/g; Drug uptake (Lung [6]): 0.48 % ID/g; Drug uptake [7]: 0.27 % ID/g; Drug uptake (Heart [8]): 0.47 % ID/g; Drug uptake (Blood): 0.37 % ID/g; Drug uptake (Lung [9]): 0.4 % ID/g; Drug uptake (Spleen [10]): 0.4 % ID/g; Drug uptake (Heart [11]): 0.3 % ID/g; Drug uptake (Bone [12]): 0.26 % ID/g; Drug uptake (Kidney [13]): 0.76 % ID/g; Drug uptake (Lung [14]): 0.42 % ID/g; Drug uptake (Spleen [15]): 0.52 % ID/g; Ratio [16]: 7.6; Drug uptake (Muscle tissue): 0.42 % ID/g; Drug uptake (Brain [17]): 0.2 % ID/g; Drug uptake [18]: 2.1 % ID/g; Drug uptake (Kidney [19]): 0.7 % ID/g; Drug uptake (Pancreas [20]): 2.83 % ID/g; Drug uptake (Pancreas [21]): 3.36 % ID/g; Drug uptake [22]: 0.21 % ID/g; Drug uptake (Brain [23]): 0.2 % ID/g; Drug uptake [24]: 1.48 % ID/g; Ratio [25]: 7.2
